According to ChEMBL document CHEMBL2401620, “Molecular design, synthesis and biological evaluation of BP-O-DAPY and O-DAPY derivatives as non-nucleoside HIV-1 reverse transcriptase inhibitors” (Eur J Med Chem, 2013):

Tested on: Human immunodeficiency virus 1
Assay: Antiviral activity against HIV1 3B infected in human MT4 cells assessed as inhibition of virus-induced cytopathic effect after 5 days by MTT assay
Type: functional, organism-based
Details: Human immunodeficiency virus 1, 3B, MT4, 120 h
In short: (§1)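 MT-4 cells, spun 5 min at 220 g, resuspended at 6 × 10⁵ cells/mL, infected with virus stock at 100-300 CCID50. Serial 5-fold compound dilutions were added at the start, in triplicate wells. After 5 days, viability was read by MTT reduction at 540 and 690 nm.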

Row | Structure (SMILES) | EC50
1 | N#Cc1ccc(Nc2nccc(Oc3ccc(C(=O)c4ccc(O)cc4)cc3)n2)cc1 | 2.72 µM
2 | Cc1cn([C@H]2C[C@H](N=[N+]=[N-])[C@@H](CO)O2)c(=O)[nH]c1=O [ZIDOVUDINE] | 0.01 µM
3 | Cc1cc(C)cc(C(=O)c2cc(Cl)ccc2Oc2cc(C)nc(Nc3ccc(C#N)cc3)n2)c1 | > 37.1 µM
4 | Cc1ccc(C(=O)c2cc(Cl)ccc2Oc2nc(Nc3ccc(C#N)cc3)ncc2C)cc1 | 3.79 µM
5 | COc1ccc(C(=O)c2ccccc2)c(Oc2cc(C)nc(Nc3ccc(C#N)cc3)n2)c1 | > 4.9 µM
6 | Cc1ccc(C(=O)c2cc(Cl)ccc2Oc2ccnc(Nc3ccc(C#N)cc3)n2)cc1 | > 1.71 µM
7 | Cc1cnc(Nc2ccc(C#N)cc2)nc1Oc1ccc(C(=O)c2ccc(O)cc2)cc1 | 3.61 µM
8 | O=C1Nc2ccc(Cl)cc2[C@@](C#CC2CC2)(C(F)(F)F)O1 [EFAVIRENZ] | 0.01 µM
9 | Cc1cc(Oc2ccc(Cl)cc2C(=O)c2ccccc2C)nc(Nc2ccc(C#N)cc2)n1 | > 4.24 µM
10 | COCCc1ccc(Oc2cc(C)nc(Nc3ccc(C#N)cc3)n2)cc1 | 0.79 µM
11 | Cc1cc(C)cc(C(=O)c2cc(Cl)ccc2Oc2nc(Nc3ccc(C#N)cc3)ncc2C)c1 | 1.48 µM

Tested on: not listed separately
Assay: Selectivity index, ratio of CC50 for human MT4 cells to EC50 for HIV1 3B
Type: toxicity, cell-based
Details: read-out: Ratio CC50/EC50
In short: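 SI is CC50 in mock-infected MT-4 cells divided by EC50 against HIV-1 IIIB. Both come from the same 5-day MTT assay, with serial 5-fold dilutions in triplicate wells.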

Row | Structure (SMILES) | selectivity ratio
12 | N#Cc1ccc(Nc2nccc(Oc3ccc(C(=O)c4ccc(O)cc4)cc3)n2)cc1 | 7
13 | Cc1cn([C@H]2C[C@H](N=[N+]=[N-])[C@@H](CO)O2)c(=O)[nH]c1=O [ZIDOVUDINE] | > 14400
14 | Cc1cc(C)cc(C(=O)c2cc(Cl)ccc2Oc2cc(C)nc(Nc3ccc(C#N)cc3)n2)c1 | < 1
15 | Cc1ccc(C(=O)c2cc(Cl)ccc2Oc2nc(Nc3ccc(C#N)cc3)ncc2C)cc1 | < 1
16 | COc1ccc(C(=O)c2ccccc2)c(Oc2cc(C)nc(Nc3ccc(C#N)cc3)n2)c1 | < 1
17 | Cc1ccc(C(=O)c2cc(Cl)ccc2Oc2ccnc(Nc3ccc(C#N)cc3)n2)cc1 | < 1
18 | Cc1cnc(Nc2ccc(C#N)cc2)nc1Oc1ccc(C(=O)c2ccc(O)cc2)cc1 | > 82
19 | Cc1cc(Oc2ccc(Cl)cc2C(=O)c2ccccc2C)nc(Nc2ccc(C#N)cc2)n1 | < 1
20 | COCCc1ccc(Oc2cc(C)nc(Nc3ccc(C#N)cc3)n2)cc1 | 18
21 | Cc1cc(C)cc(C(=O)c2cc(Cl)ccc2Oc2nc(Nc3ccc(C#N)cc3)ncc2C)c1 | 9

Tested on: not listed separately
Assay: Cytotoxicity against human MT4 cells after 5 days by MTT assay
Type: cell-based
Details: not given
In short: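 Mock-infected MT-4 cells at 6 × 10⁵ cells/mL received medium instead of virus, with serial 5-fold compound dilutions in triplicate. After 5 days, viability was read by MTT at 540 and 690 nm.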

Row | Structure (SMILES) | CC50 at 120 h
22 | N#Cc1ccc(Nc2nccc(Oc3ccc(C(=O)c4ccc(O)cc4)cc3)n2)cc1 | 19.4 µM
23 | Cc1cn([C@H]2C[C@H](N=[N+]=[N-])[C@@H](CO)O2)c(=O)[nH]c1=O [ZIDOVUDINE] | > 93.5 µM
24 | Cc1cc(C)cc(C(=O)c2cc(Cl)ccc2Oc2cc(C)nc(Nc3ccc(C#N)cc3)n2)c1 | 37.1 µM
25 | Cc1ccc(C(=O)c2cc(Cl)ccc2Oc2nc(Nc3ccc(C#N)cc3)ncc2C)cc1 | ≥ 0.83 µM
26 | COc1ccc(C(=O)c2ccccc2)c(Oc2cc(C)nc(Nc3ccc(C#N)cc3)n2)c1 | 4.9 µM
27 | Cc1ccc(C(=O)c2cc(Cl)ccc2Oc2ccnc(Nc3ccc(C#N)cc3)n2)cc1 | 1.71 µM
28 | Cc1cnc(Nc2ccc(C#N)cc2)nc1Oc1ccc(C(=O)c2ccc(O)cc2)cc1 | > 296 µM
29 | O=C1Nc2ccc(Cl)cc2[C@@](C#CC2CC2)(C(F)(F)F)O1 [EFAVIRENZ] | > 6.34 µM
30 | Cc1cc(Oc2ccc(Cl)cc2C(=O)c2ccccc2C)nc(Nc2ccc(C#N)cc2)n1 | 4.24 µM
31 | Cc1ccnc2c1NC(=O)c1cccnc1N2C1CC1 [NEVIRAPINE] | > 15 µM
32 | COCCc1ccc(Oc2cc(C)nc(Nc3ccc(C#N)cc3)n2)cc1 | 13.8 µM
33 | Cc1cc(C)cc(C(=O)c2cc(Cl)ccc2Oc2nc(Nc3ccc(C#N)cc3)ncc2C)c1 | 13.4 µM

Biological target: Human immunodeficiency virus type 1 reverse transcriptase (Human immunodeficiency virus 1, UniProt Q72547, K103N/Y181C)
Assay: Inhibition of HIV RT K103N/Y181C mutant by cell based assay
Details: not given
In short: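 Serial 5-fold compound dilutions in triplicate wells, with parallel mock-infected wells. After 5 days, viability was read by MTT reduction at 540 and 690 nm. The median OD of three wells gave EC₅₀, the concentration giving 50% protection from viral cytopathic effect.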

Row | Structure (SMILES) | EC50
34 | Cc1cc(/C=C/C#N)cc(C)c1Nc1ccnc(Nc2ccc(C#N)cc2)n1 [RILPIVIRINE] | 0.0008 µM

Tested on: Human immunodeficiency virus 1
Assay: Antiviral activity against HIV1 RES056 expressing RT K103N/Y181C mutant infected in human MT4 cells assessed as inhibition of virus-induced cytopathic effect after 5 days by MTT assay
Type: functional, organism-based
Details: Human immunodeficiency virus 1, RES056, MT4, 120 h
In short: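 MT-4 cells, exponentially growing, spun 5 min at 220 g and resuspended at 6 × 10⁵ cells/mL, then infected with 100-300 CCID₅₀ virus stock. Serial 5-fold compound dilutions were added from 10× stocks, in triplicate alongside mock-infected wells. Viability was read by MTT at 540 and 690 nm. EC₅₀ is the concentration giving 50% protection from cytopathic effect, using median OD of three wells.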

Row | Structure (SMILES) | EC50
35 | N#Cc1ccc(Nc2nccc(Oc3ccc(C(=O)c4ccc(O)cc4)cc3)n2)cc1 | > 19.4 µM
36 | Cc1cn([C@H]2C[C@H](N=[N+]=[N-])[C@@H](CO)O2)c(=O)[nH]c1=O [ZIDOVUDINE] | 0.01 µM
37 | Cc1cc(C)cc(C(=O)c2cc(Cl)ccc2Oc2cc(C)nc(Nc3ccc(C#N)cc3)n2)c1 | > 37.1 µM
38 | Cc1ccc(C(=O)c2cc(Cl)ccc2Oc2nc(Nc3ccc(C#N)cc3)ncc2C)cc1 | > 0.83 µM
39 | COc1ccc(C(=O)c2ccccc2)c(Oc2cc(C)nc(Nc3ccc(C#N)cc3)n2)c1 | > 4.9 µM
40 | Cc1ccc(C(=O)c2cc(Cl)ccc2Oc2ccnc(Nc3ccc(C#N)cc3)n2)cc1 | > 1.71 µM
41 | Cc1cnc(Nc2ccc(C#N)cc2)nc1Oc1ccc(C(=O)c2ccc(O)cc2)cc1 | > 296 µM
42 | Cc1cc(Oc2ccc(Cl)cc2C(=O)c2ccccc2C)nc(Nc2ccc(C#N)cc2)n1 | > 4.24 µM
43 | Cc1ccnc2c1NC(=O)c1cccnc1N2C1CC1 [NEVIRAPINE] | 5.12 µM
44 | COCCc1ccc(Oc2cc(C)nc(Nc3ccc(C#N)cc3)n2)cc1 | > 13.8 µM
45 | Cc1cc(C)cc(C(=O)c2cc(Cl)ccc2Oc2nc(Nc3ccc(C#N)cc3)ncc2C)c1 | > 13.4 µM

Tested on: Human immunodeficiency virus 2
Assay: Antiviral activity against HIV2 ROD infected in human MT4 cells assessed as inhibition of virus-induced cytopathic effect after 5 days by MTT assay
Type: functional, organism-based
Details: Human immunodeficiency virus 2, ISOLATE ROD, MT4, 120 h
In short: as §1

Row | Structure (SMILES) | EC50
46 | N#Cc1ccc(Nc2nccc(Oc3ccc(C(=O)c4ccc(O)cc4)cc3)n2)cc1 | > 19.4 µM
47 | Cc1cn([C@H]2C[C@H](N=[N+]=[N-])[C@@H](CO)O2)c(=O)[nH]c1=O [ZIDOVUDINE] | 0.01 µM
48 | Cc1cc(C)cc(C(=O)c2cc(Cl)ccc2Oc2cc(C)nc(Nc3ccc(C#N)cc3)n2)c1 | > 37.1 µM
49 | Cc1ccc(C(=O)c2cc(Cl)ccc2Oc2nc(Nc3ccc(C#N)cc3)ncc2C)cc1 | > 0.83 µM
50 | COc1ccc(C(=O)c2ccccc2)c(Oc2cc(C)nc(Nc3ccc(C#N)cc3)n2)c1 | > 4.9 µM
51 | Cc1ccc(C(=O)c2cc(Cl)ccc2Oc2ccnc(Nc3ccc(C#N)cc3)n2)cc1 | > 1.71 µM
52 | Cc1cnc(Nc2ccc(C#N)cc2)nc1Oc1ccc(C(=O)c2ccc(O)cc2)cc1 | > 296 µM
53 | O=C1Nc2ccc(Cl)cc2[C@@](C#CC2CC2)(C(F)(F)F)O1 [EFAVIRENZ] | > 6.34 µM
54 | Cc1cc(Oc2ccc(Cl)cc2C(=O)c2ccccc2C)nc(Nc2ccc(C#N)cc2)n1 | > 4.24 µM
55 | Cc1ccnc2c1NC(=O)c1cccnc1N2C1CC1 [NEVIRAPINE] | > 15 µM
56 | COCCc1ccc(Oc2cc(C)nc(Nc3ccc(C#N)cc3)n2)cc1 | > 13.8 µM
57 | Cc1cc(C)cc(C(=O)c2cc(Cl)ccc2Oc2nc(Nc3ccc(C#N)cc3)ncc2C)c1 | > 13.4 µM

Biological target: Human immunodeficiency virus type 1 reverse transcriptase (Human immunodeficiency virus 1, UniProt Q72547)
Assay: Inhibition of recombinant wild type HIV1 RT using poly(rA)/oligo(dT)16 as template after 40 mins by spectrofluorometric analysis
Details: not given

Row | Structure (SMILES) | IC50
58 | N#Cc1ccc(Nc2nccc(Oc3ccc(C(=O)c4ccc(O)cc4)cc3)n2)cc1 | 7.13 µM
59 | Cc1cnc(Nc2ccc(C#N)cc2)nc1Oc1ccc(C(=O)c2ccc(O)cc2)cc1 | 5.21 µM
60 | COCCc1ccc(Oc2cc(C)nc(Nc3ccc(C#N)cc3)n2)cc1 | 11.6 µM
61 | Cc1cc(C)cc(C(=O)c2cc(Cl)ccc2Oc2nc(Nc3ccc(C#N)cc3)ncc2C)c1 | 3.06 µM
